Active and inactive are the calls of the source. The rule behind the calls is not given here.
Assays:
[1] = Cytotoxicity against human Ava5 cells assessed as cell viability at 20 uM after 72 hrs by XTT assay relative to control; type: cell-based; settings: read-out: Activity
Outline: (§1)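 XTT viability assay run alongside the antiviral assays. Ava5 cells were plated at 5×10^3 per well and exposed to 20 or 200 μM for 72 h at 37 °C in humidified 5% CO₂. Viability is expressed as % of untreated cells.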

[2] = test system: Hepatitis C virus; experiment: Antiviral activity against HCV infected in human Ava5 cells assessed as inhibition of NS5B protein synthesis at 1 uM after 3 days in presence of HO-1 inhibitor SnPP by Western blot method; type: functional, organism-based; settings: Hepacivirus hominis
Outline: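 Ava5 cells were co-incubated for 3 days with test compound at 1 μM plus the HO-1 inhibitor SnPP (tin protoporphyrin IX) at 0–5 μM. Lysates went to western blot for NS5B and GAPDH. RNA went to RT-qPCR normalized to gapdh mRNA. Mean ± SD of three independent experiments.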

[3] = target: T1, Transcription regulator protein BACH1 (Homo sapiens) (UniProt O14867); experiment: Reduction of bach-1 translocation into nucleus of human Ava5 cells after 3 days by Western blot method
T1 sequence (whole entry): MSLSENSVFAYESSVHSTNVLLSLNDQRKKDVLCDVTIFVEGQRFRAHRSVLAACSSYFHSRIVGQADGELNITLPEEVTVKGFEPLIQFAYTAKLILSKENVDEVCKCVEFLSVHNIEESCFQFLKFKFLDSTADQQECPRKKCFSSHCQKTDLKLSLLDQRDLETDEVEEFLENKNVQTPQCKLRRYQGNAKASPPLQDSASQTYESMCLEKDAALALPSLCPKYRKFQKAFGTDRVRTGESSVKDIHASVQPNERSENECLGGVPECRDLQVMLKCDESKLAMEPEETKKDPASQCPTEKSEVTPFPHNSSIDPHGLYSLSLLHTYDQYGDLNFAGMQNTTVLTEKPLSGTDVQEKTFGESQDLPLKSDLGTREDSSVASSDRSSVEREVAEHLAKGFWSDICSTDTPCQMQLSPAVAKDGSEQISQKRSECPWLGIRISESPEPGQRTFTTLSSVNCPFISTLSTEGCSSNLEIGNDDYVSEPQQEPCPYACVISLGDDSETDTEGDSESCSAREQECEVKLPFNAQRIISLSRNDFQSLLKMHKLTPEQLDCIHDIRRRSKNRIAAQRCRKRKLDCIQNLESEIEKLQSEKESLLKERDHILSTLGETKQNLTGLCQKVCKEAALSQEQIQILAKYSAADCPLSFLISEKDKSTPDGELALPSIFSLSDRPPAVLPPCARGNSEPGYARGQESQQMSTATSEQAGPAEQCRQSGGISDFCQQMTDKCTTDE

[4] = test system: Hepatitis C virus; experiment: Antiviral activity against HCV infected in human Ava5 cells assessed as inhibition of viral RNA replication after 3 days by RT-qPCR method; type: functional, organism-based, Hepacivirus hominis; settings: Ava5, 72 h
Outline: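 Ava5 cells (Huh-7 hepatoma cells carrying an HCV replicon, grown in DMEM/10% FBS with 1 mg·mL⁻¹ G418) were treated for 3 days with a range of concentrations. HCV RNA was measured by RT-qPCR and normalized to cellular gapdh mRNA. Values are mean ± SD of three independent experiments, each in triplicate.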

[5] = organism: Homo sapiens; experiment: Effect on Keap-1 protein expression in human Ava5 cells at 0.5 to 1 uM after 3 days by Western blot method; type: functional, cell-based
Outline: (§2)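 Ava5 cells were treated for 3 days at the indicated concentrations. Whole-cell lysates were immunoblotted with anti-Nrf2, anti-Keap-1, anti-bach1 and anti-GAPDH.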

[6] = Cytotoxicity against human Ava5 cells assessed as decrease in cell viability after 72 hrs by XTT assay; type: cell-based
Outline: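 XTT assay on […] Ava5 cells at 5×10^3 per well with serial dilutions for 72 h at 37 °C in 5% CO₂. CC50 is the concentration giving 50% growth inhibition.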

[7] = target: T2, Heme oxygenase 1 (Homo sapiens) (UniProt P09601); experiment: Induction of HO-1-mediated IFN-alpha-2 mRNA expression in human Ava5 cells after 3 days by RT-qPCR method; type: cell-based
T2 sequence (whole entry): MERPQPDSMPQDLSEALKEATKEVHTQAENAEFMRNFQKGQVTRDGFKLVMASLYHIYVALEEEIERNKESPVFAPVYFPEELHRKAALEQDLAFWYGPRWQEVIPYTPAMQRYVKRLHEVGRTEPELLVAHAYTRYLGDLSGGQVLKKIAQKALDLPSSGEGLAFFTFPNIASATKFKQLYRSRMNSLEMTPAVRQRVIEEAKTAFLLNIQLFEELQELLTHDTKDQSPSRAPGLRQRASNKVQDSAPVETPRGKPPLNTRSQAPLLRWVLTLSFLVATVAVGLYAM
Outline: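 Ava5 cells were treated for 3 days at the indicated concentrations. Target mRNAs were measured by RT-qPCR with specific primers and normalized to endogenous gapdh. Results are relative to DMSO-treated cells.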

[8] = Cytotoxicity against human Ava5 cells assessed as cell viability at 200 uM after 72 hrs by XTT assay relative to control; type: cell-based; settings: read-out: Activity; outline: as §1
[9] = target: T3, Nuclear factor erythroid 2-related factor 2 (Homo sapiens) (UniProt Q16236); experiment: Induction of Nrf2-mediated ARE transactivation in human Ava5 cells transfected with p2xARE-Luc after 3 days; type: cell-based
T3 sequence (whole entry): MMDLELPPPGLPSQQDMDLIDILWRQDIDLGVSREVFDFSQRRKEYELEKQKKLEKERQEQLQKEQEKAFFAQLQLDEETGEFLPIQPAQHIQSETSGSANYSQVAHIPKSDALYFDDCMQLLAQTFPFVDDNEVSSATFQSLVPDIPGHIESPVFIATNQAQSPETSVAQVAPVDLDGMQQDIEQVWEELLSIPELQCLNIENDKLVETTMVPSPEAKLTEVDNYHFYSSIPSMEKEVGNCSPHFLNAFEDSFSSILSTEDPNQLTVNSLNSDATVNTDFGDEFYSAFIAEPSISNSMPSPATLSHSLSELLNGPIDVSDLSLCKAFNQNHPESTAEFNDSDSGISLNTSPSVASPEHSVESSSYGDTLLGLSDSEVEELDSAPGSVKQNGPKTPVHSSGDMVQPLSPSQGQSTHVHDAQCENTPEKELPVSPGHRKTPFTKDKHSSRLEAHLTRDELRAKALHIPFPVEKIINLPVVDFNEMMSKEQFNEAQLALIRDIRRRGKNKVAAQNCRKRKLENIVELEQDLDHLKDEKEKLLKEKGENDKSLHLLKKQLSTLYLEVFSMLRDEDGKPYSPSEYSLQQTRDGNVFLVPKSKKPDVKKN
Outline: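 Ava5 cells were transfected with the p2xARE-Luc reporter (ARE-driven firefly luciferase), treated for 3 days, and luciferase was measured in lysates. Normalization was to co-transfected pCMV-SEAP. Mean ± SD of three independent experiments.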

[10] = target: T2, Heme oxygenase 1 (Homo sapiens); experiment: Induction of HO-1-mediated ISRE promoter activity in human Ava5 cells transfected with pISRE-Luc after 3 days; type: cell-based
Outline: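 Ava5 cells carrying pISRE-Luc (ISRE-driven firefly luciferase) were treated for 3 days at increasing concentrations. Luciferase activity was read in cell lysates, normalized to co-transfected pCMV-SEAP.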

[11] = organism: Homo sapiens; experiment: Downregulation of bach-1 protein expression in human Ava5 cells after 3 days by Western blot method; type: functional, cell-based; outline: as §2

With `COc1ccc(Nc2cc3oc(-c4ccco4)nc3c3ccccc23)cc1` the viability at 72 h, 20 µM [1] was 89.5%, the inhibition [2] was “inactive” and the Activity [3] was “Dose-dependent effect”. For the same molecule, the IC50 [4] was 0.63 µM, the Activity [5] was “inactive” and the CC50 at 72 h [6] was 144 µM. For the same molecule, the Activity [7] was “Dose-dependent effect”, the viability at 72 h, 200 µM [8] was 32.3% and the Activity [9] was “Dose-dependent effect”. For the same molecule, the Activity [10] was “Dose-dependent effect” and the Activity [11] was “Dose-dependent effect”.
